ChEMBL document CHEMBL1153918, “Novel fatty acid synthase (FAS) inhibitors: design, synthesis, biological evaluation, and molecular docking studies” (Bioorg Med Chem, 2009)

Key:
Fatty acid synthase = Fatty acid synthase (Rattus norvegicus, UniProt P12785); test: Inhibition of rat liver FAS by Coomassie blue staining
Outline: (§1)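 Rat liver FAS purified, about 90% pure by SDS-PAGE with Coomassie staining. Enzyme, compound, NADPH and acetyl-CoA preincubated in K2HPO4 buffer pH 7.0 for 30 min at 37 °C. Malonyl-CoA then added and NADPH oxidation followed at 340 nm for 3 min at 37 °C. IC50 by linear regression, mean of triplicates. Single-point data given as % inhibition at 60 µM.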

[1] = Cytotoxicity against human HLF by MTT assay; assay type: cell-based; conditions: HLF cells, read-out: TC50 (the source's name)
Outline: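 Human embryonic lung fibroblasts (HLF), viability read by MTT method. TC50 values are means of three experiments.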

FAS = test: Therapeutic index, ratio of TC50 for human HLF to IC50 for rat liver FAS; conditions: HLF cells (TC50)
Outline: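 In vitro therapeutic index = TC50 (HLF cells, MTT) / IC50 (purified rat liver FAS, NADPH oxidation at 340 nm).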

[2] = target: Fatty acid synthase (Rattus norvegicus) (UniProt P12785); test: Inhibition of rat liver FAS at 60 uM by Coomassie blue staining; outline: as §1
Chain of Fatty acid synthase (Rattus norvegicus) (P12785 whole entry): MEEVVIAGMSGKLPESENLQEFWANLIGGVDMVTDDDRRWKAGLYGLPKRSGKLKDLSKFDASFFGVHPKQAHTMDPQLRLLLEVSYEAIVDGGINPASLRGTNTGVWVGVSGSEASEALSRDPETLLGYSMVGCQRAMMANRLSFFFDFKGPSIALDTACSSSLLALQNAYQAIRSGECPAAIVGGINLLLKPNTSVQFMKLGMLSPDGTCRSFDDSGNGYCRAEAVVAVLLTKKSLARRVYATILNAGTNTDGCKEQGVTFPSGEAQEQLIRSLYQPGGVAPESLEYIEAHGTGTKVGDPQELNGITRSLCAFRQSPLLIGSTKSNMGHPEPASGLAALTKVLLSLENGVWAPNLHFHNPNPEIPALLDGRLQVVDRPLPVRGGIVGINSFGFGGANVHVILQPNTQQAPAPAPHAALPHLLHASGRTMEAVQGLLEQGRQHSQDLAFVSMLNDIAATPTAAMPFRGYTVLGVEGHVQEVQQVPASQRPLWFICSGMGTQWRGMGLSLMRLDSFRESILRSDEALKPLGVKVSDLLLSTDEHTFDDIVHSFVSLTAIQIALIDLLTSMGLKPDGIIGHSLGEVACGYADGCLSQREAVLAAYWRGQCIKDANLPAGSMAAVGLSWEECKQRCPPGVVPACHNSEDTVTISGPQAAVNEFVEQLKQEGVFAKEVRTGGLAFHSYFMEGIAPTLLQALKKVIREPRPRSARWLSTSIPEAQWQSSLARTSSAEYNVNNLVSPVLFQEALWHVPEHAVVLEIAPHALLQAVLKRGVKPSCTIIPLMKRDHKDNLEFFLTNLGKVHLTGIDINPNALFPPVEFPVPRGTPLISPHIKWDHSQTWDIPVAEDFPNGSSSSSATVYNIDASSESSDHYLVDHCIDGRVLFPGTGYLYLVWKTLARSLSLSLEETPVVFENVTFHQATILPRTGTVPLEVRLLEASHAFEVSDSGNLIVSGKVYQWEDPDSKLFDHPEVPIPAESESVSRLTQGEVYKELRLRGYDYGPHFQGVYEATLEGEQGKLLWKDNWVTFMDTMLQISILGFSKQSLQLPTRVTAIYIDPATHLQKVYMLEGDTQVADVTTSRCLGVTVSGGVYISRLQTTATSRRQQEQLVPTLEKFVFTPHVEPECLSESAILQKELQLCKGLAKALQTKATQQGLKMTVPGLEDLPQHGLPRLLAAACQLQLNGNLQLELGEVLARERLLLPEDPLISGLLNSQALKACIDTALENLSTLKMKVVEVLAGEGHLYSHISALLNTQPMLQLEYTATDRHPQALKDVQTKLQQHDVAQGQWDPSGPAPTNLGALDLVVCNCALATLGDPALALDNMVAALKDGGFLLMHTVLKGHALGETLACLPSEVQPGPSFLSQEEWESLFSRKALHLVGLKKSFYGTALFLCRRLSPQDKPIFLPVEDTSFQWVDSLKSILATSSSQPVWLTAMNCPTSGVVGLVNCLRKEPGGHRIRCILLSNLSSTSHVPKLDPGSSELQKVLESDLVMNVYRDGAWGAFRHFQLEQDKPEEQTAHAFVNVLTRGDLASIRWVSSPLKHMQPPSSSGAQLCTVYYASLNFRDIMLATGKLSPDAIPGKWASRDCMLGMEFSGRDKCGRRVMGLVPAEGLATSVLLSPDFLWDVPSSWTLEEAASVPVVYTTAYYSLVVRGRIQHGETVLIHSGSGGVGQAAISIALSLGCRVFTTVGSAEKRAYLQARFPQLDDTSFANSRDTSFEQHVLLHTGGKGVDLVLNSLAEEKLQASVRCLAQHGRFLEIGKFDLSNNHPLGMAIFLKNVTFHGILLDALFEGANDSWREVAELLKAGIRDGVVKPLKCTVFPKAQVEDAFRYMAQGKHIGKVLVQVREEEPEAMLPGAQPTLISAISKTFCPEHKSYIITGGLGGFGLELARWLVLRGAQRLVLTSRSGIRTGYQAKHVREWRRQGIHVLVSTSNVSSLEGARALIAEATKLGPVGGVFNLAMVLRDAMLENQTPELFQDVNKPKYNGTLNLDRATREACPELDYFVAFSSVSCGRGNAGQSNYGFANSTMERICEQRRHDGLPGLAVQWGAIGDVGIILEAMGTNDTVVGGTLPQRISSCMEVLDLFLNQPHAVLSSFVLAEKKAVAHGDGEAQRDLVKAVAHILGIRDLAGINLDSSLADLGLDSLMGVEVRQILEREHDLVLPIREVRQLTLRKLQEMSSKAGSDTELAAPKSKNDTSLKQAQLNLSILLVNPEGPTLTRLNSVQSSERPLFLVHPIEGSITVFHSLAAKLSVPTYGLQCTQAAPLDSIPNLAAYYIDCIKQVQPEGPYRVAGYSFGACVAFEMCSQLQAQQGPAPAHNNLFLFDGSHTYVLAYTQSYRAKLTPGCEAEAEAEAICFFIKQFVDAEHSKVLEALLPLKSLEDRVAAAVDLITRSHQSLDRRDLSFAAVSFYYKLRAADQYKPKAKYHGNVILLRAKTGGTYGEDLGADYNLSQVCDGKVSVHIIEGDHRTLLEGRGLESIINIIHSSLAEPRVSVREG

HL-60 = test: Cytotoxicity against human HL60 cells assessed as cell viability after 2 hrs by MTT assay; assay type: functional, cell-based; conditions: HL-60, 2 h
Outline: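 HL60 cells in exponential growth suspended in 1640 medium, about 2×10^4 cells/well. Serially diluted compound (DMSO solution) added, then 2 h incubation at 37 °C in 5% CO2. Viable cells counted by MTT. […] given ± SD from three repeats.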

HeLa = test: Cytotoxicity against human HeLa cells after 20 hrs by trypan blue exclusion assay; assay type: functional, cell-based
Outline: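 HeLa cells kept in DMEM with 10% fetal calf serum at 37 °C, 5% CO2, for 24 h. About 2.5×10^4 cells/well exposed to graded concentrations (DMSO solution) for 20 h. Cells then trypsinized and counted by trypan-blue exclusion. Three repeats gave SD.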

Chain of Fatty acid synthase (P12785 whole entry): as above

Question: Which IC50 (Fatty acid synthase) does the source give for `C=C1C(=O)S[C@H](CCCCCCCCCCC)[C@H]1C(=O)O` here?
Answer: 0.79 µM

Question: And the CC50 [1]?
Answer: 4.75 µM

Question: With `C=C1C(=O)O[C@H](CCCCCCCC)[C@H]1C(=O)O` as the molecule, how does the selectivity ratio (FAS) read?
Answer: 5.61

Question: With `CCCCCCC[C@@H]1OC(=O)c2ccccc2[C@H]1C(=O)O` (relative stereo) as the molecule, how does the inhibition [2] read?
Answer: 35.9%

Question: What does the source list for `C=C1C(=O)S[C@H](CCCCCCCCC)[C@H]1C(=O)O`?
Answer: IC50 (Fatty acid synthase): 2.28 µM; CC50 [1]: 6.86 µM

Question: With `CCCCCCCCC[C@H]1OC(=O)C(C)(C)[C@@H]1C(=O)O` (relative stereo) as the molecule, how does the inhibition [2] read?
Answer: 23.8%

Question: With `CCCCCCCCC[C@H]1OC(=O)C(=C(C)C)[C@@H]1C(=O)O` (relative stereo) as the molecule, how does the inhibition [2] read?
Answer: 38.4%

Question: For `CCCCCCCCCC[C@@H]1OC(=O)c2ccccc2[C@H]1C(=O)O` (relative stereo), which IC50 (Fatty acid synthase) is on record?
Answer: 24.2 µM

Question: What about the CC50 [1] of the same molecule?
Answer: > 200 µM

Question: Which inhibition [2] does the source give for `CCCCCCCC[C@H]1OC(=O)C(C)(C)[C@@H]1C(=O)O` (relative stereo) here?
Answer: 16.7%

Question: With `CCCCCCCC[C@@H]1OC(=O)c2ccccc2[C@H]1C(=O)O` (relative stereo) as the molecule, how does the IC50 (Fatty acid synthase) read?
Answer: 88.6 µM

Question: What does the source list for `CCCCCCCCCCC[C@H]1OC(=O)C(=C(C)C)[C@@H]1C(=O)O` (relative stereo)?
Answer: IC50 (Fatty acid synthase): 27.5 µM; CC50 [1]: 153 µM; selectivity ratio (FAS): 5.57

Question: For `CCCCCCCCC[C@@H]1OC(=O)c2ccccc2[C@H]1C(=O)O` (relative stereo), which IC50 (Fatty acid synthase) is on record?
Answer: 29.8 µM

Question: For `CCCCCCCCCCC[C@@H]1OC(=O)c2ccccc2[C@H]1C(=O)O` (relative stereo), which IC50 (Fatty acid synthase) is on record?
Answer: 19.5 µM

Question: And the CC50 [1]?
Answer: 94.2 µM

Question: And the selectivity ratio (FAS)?
Answer: 4.84

Question: Which inhibition [2] does the source give for `CCCCCCCC[C@H]1OC(=O)C(=C(C)C)[C@@H]1C(=O)O` (relative stereo) here?
Answer: 17.4%

Question: Which IC50 (Fatty acid synthase) does the source give for `C=C1C(=O)S[C@H](CCCCCC)[C@H]1C(=O)O` here?
Answer: 16.7 µM

Question: And the CC50 [1]?
Answer: 96.4 µM

Question: And the selectivity ratio (FAS)?
Answer: 5.76

Question: What does the source list for `C=C1C(=O)S[C@H](CCCCCCCC)[C@H]1C(=O)O`?
Answer: IC50 (Fatty acid synthase): 2.56 µM; CC50 [1]: 23.7 µM; selectivity ratio (FAS): 9.26; IC50 (HL-60): 5.38 µM; IC50 (HeLa): 46.1 µM

Question: For `CCCCCC[C@@H]1OC(=O)c2ccccc2[C@H]1C(=O)O` (relative stereo), which inhibition [2] is on record?
Answer: 19.4%

Question: What does the source list for `CCCCCCCCCC[C@H]1OC(=O)C(=C(C)C)[C@@H]1C(=O)O` (relative stereo)?
Answer: IC50 (Fatty acid synthase): 122 µM; CC50 [1]: > 200 µM

Question: With `C=C1C(=O)S[C@H](CCCCCCCCCC)[C@H]1C(=O)O` as the molecule, how does the IC50 (Fatty acid synthase) read?
Answer: 1.19 µM

Question: And the CC50 [1]?
Answer: 6.8 µM
